Source: ChEMBL document CHEMBL1144743, “Identification of prostaglandin D2 receptor antagonists based on a tetrahydropyridoindole scaffold” (Bioorg Med Chem Lett, 2008)

Test system: not listed separately
Test: Antagonist activity at PGD2 subtype 1 in human platelet rich plasma assessed as inhibition of PGD2-induced accumulation of cAMP
Assay type: functional
Method in brief: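 Blood from normal human volunteers; PRP prepared by centrifugation at 150g for 15 min. IBMX added (2 mM final) to block cAMP degradation. PRP samples preincubated 10 min at 37 °C with increasing compound concentrations in DMSO before PGD2 challenge. Reaction stopped with ethanol to lyse cells and extract cAMP. IC50 reported.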

Compared with `CS(=O)(=O)c1cc(F)cc2c1c(Sc1ccc(Cl)cc1F)c1n2CCC1CC(=O)O` (stereo unspecified), `CS(=O)(=O)c1cc(F)cc2c1c(Sc1ccc(Cl)cc1)c1n2CCC1CC(=O)O` (stereo unspecified) is 3.1-fold lower in IC50: 0.0321 µM for the first, 0.0104 µM for the second.

First: CCC(CC)c1cc(F)cc2c1c(Sc1ccc(Cl)cc1)c1n2CCC1CC(=O)O (stereo unspecified)
Second: CC(O)c1cc(F)cc2c1c(Sc1ccc(Cl)cc1)c1n2CCC1CC(=O)O (stereo unspecified)
The IC50 of the first is 2.6-fold lower: 0.0216 µM for the first, 0.056 µM for the second.

Going from `CC(C)C(O)c1cc(F)cc2c1c(Sc1ccc(Cl)cc1)c1n2CCC1CC(=O)O` (stereo unspecified) to `CSC(C)c1cc(F)cc2c1c(Sc1ccc(Cl)cc1)c1n2CCC1CC(=O)O` (stereo unspecified), the IC50 falls from 0.509 µM to 0.0041 µM (120-fold).

`CS(=O)(=O)c1cc(F)cc2c1c(-c1cccc(-c3ccccc3)c1)c1n2CCC1CC(=O)O` (stereo unspecified) and `CS(=O)(=O)c1cc(F)cc2c1c(Sc1ccc3ccccc3c1)c1n2CCC1CC(=O)O` (stereo unspecified) are within 1.5-fold of each other in IC50: 0.0316 µM for the first, 0.04 µM for the second.

First: CCS(=O)(=O)c1cc(F)cc2c1c(Sc1ccc(Cl)cc1)c1n2CCC1CC(=O)O (stereo unspecified)
Second: CC(=O)c1cc(F)cc2c1c(Sc1ccc(Cl)cc1)c1n2CCC1CC(=O)O (stereo unspecified)
The IC50 of the first is 3-fold lower: 0.034 µM for the first, 0.101 µM for the second.

Going from `CS(=O)(=O)c1cc(F)cc2c1c(Cc1ccc(Cl)cc1)c1n2CCC1CC(=O)O` (stereo unspecified) to `CS(=O)(=O)c1cc(F)cc2c1c(Sc1ccc(C(F)(F)F)cc1)c1n2CCC1CC(=O)O` (stereo unspecified), the IC50 rises from 0.0047 µM to 0.0292 µM (6.2-fold).

Target: not listed separately
Test: Binding affinity to human recombinant PGD2 receptor subtype 1 by radioligand competition binding assay
Method in brief: (§1)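 Radioligand competition binding on recombinant human receptors, DP1 or thromboxane TP receptor; Ki values reported.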

Going from `CS(=O)(=O)c1cc(F)cc2c1c(Sc1ccc(Cl)cc1F)c1n2CCC1CC(=O)O` (stereo unspecified) to `CS(=O)(=O)c1cc(F)cc2c1c(Sc1ccc(Cl)cc1)c1n2CCC1CC(=O)O` (stereo unspecified), the Ki falls from 0.0035 µM to 0.0013 µM (2.7-fold). The second binds more tightly here.

Going from `CCC(CC)c1cc(F)cc2c1c(Sc1ccc(Cl)cc1)c1n2CCC1CC(=O)O` (stereo unspecified) to `CC(O)c1cc(F)cc2c1c(Sc1ccc(Cl)cc1)c1n2CCC1CC(=O)O` (stereo unspecified), the Ki falls from 0.0081 µM to 0.0025 µM (3.2-fold). The second binds more tightly here.

Compared with `CC(C)C(O)c1cc(F)cc2c1c(Sc1ccc(Cl)cc1)c1n2CCC1CC(=O)O` (stereo unspecified), `CSC(C)c1cc(F)cc2c1c(Sc1ccc(Cl)cc1)c1n2CCC1CC(=O)O` (stereo unspecified) is 4.9-fold lower in Ki: 0.0079 µM for the first, 0.0016 µM for the second. The second binds more tightly here.

`CS(=O)(=O)c1cc(F)cc2c1c(-c1cccc(-c3ccccc3)c1)c1n2CCC1CC(=O)O` (stereo unspecified) and `CS(=O)(=O)c1cc(F)cc2c1c(Sc1ccc3ccccc3c1)c1n2CCC1CC(=O)O` (stereo unspecified) are within 1.5-fold of each other in Ki: 0.0017 µM for the first, 0.0012 µM for the second.

Going from `CCS(=O)(=O)c1cc(F)cc2c1c(Sc1ccc(Cl)cc1)c1n2CCC1CC(=O)O` (stereo unspecified) to `CC(=O)c1cc(F)cc2c1c(Sc1ccc(Cl)cc1)c1n2CCC1CC(=O)O` (stereo unspecified), the Ki rises from 0.0023 µM to 0.0036 µM (1.6-fold). The first binds more tightly here.

Going from `CS(=O)(=O)c1cc(F)cc2c1c(Cc1ccc(Cl)cc1)c1n2CCC1CC(=O)O` (stereo unspecified) to `CS(=O)(=O)c1cc(F)cc2c1c(Sc1ccc(C(F)(F)F)cc1)c1n2CCC1CC(=O)O` (stereo unspecified), the Ki rises from 0.0005 µM to 0.0018 µM (3.6-fold). The first binds more tightly here.

Target: T1, Thromboxane A2 receptor (Homo sapiens, UniProt P21731)
T1 sequence (P21731 whole entry): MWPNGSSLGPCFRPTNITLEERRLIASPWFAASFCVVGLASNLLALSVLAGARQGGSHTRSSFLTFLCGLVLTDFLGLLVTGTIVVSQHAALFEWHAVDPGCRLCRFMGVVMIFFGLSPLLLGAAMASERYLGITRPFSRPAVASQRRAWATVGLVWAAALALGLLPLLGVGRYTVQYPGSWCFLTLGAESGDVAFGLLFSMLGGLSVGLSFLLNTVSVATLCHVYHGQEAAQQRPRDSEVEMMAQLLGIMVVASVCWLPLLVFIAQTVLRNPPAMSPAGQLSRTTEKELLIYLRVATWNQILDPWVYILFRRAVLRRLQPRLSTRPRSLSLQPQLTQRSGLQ
Test: Binding affinity to human recombinant TP receptor by radioligand competition binding assay
Method in brief: as §1

`CS(=O)(=O)c1cc(F)cc2c1c(Sc1ccc(Cl)cc1F)c1n2CCC1CC(=O)O` (stereo unspecified) and `CS(=O)(=O)c1cc(F)cc2c1c(Sc1ccc(Cl)cc1)c1n2CCC1CC(=O)O` (stereo unspecified) are within 1.5-fold of each other in Ki: 0.198 µM for the first, 0.226 µM for the second.

`CCC(CC)c1cc(F)cc2c1c(Sc1ccc(Cl)cc1)c1n2CCC1CC(=O)O` (stereo unspecified) and `CC(O)c1cc(F)cc2c1c(Sc1ccc(Cl)cc1)c1n2CCC1CC(=O)O` (stereo unspecified) are within 1.5-fold of each other in Ki: 0.363 µM for the first, 0.273 µM for the second.

First: CC(C)C(O)c1cc(F)cc2c1c(Sc1ccc(Cl)cc1)c1n2CCC1CC(=O)O (stereo unspecified)
Second: CSC(C)c1cc(F)cc2c1c(Sc1ccc(Cl)cc1)c1n2CCC1CC(=O)O (stereo unspecified)
The Ki of the first is 18-fold higher: 0.484 µM for the first, 0.0275 µM for the second. The second binds more tightly here.

Compared with `CS(=O)(=O)c1cc(F)cc2c1c(-c1cccc(-c3ccccc3)c1)c1n2CCC1CC(=O)O` (stereo unspecified), `CS(=O)(=O)c1cc(F)cc2c1c(Sc1ccc3ccccc3c1)c1n2CCC1CC(=O)O` (stereo unspecified) is 1.9-fold higher in Ki: 0.31 µM for the first, 0.583 µM for the second.

First: CCS(=O)(=O)c1cc(F)cc2c1c(Sc1ccc(Cl)cc1)c1n2CCC1CC(=O)O (stereo unspecified)
Second: CC(=O)c1cc(F)cc2c1c(Sc1ccc(Cl)cc1)c1n2CCC1CC(=O)O (stereo unspecified)
The Ki of the first is 2.7-fold lower: 0.25 µM for the first, 0.674 µM for the second.

First: CS(=O)(=O)c1cc(F)cc2c1c(Cc1ccc(Cl)cc1)c1n2CCC1CC(=O)O (stereo unspecified)
Second: CS(=O)(=O)c1cc(F)cc2c1c(Sc1ccc(C(F)(F)F)cc1)c1n2CCC1CC(=O)O (stereo unspecified)
The Ki of the first is 24-fold lower: 0.0117 µM for the first, 0.286 µM for the second.
